Data: ChEMBL document CHEMBL4196053, “Endoperoxide-8-aminoquinoline hybrids as dual-stage antimalarial agents with enhanced metabolic stability” (Eur J Med Chem, 2018)
Active and inactive are the calls of the source. No cut-off for these calls is given here.

What was measured:
[1] = Selectivity index, ratio of CC50 for human Caco2 cells to IC50 for chloroquine resistant Plasmodium falciparum W2 erythrocytic ring stage; type: toxicity; conditions: Caco-2 cells, read-out: Ratio CC50/IC50
Plasmodium berghei [2] = test: Antiplasmodial activity against luciferase expressing Plasmodium berghei infected in human HuH7 cells preincubated for 1 hr followed by parasite infection measured after 48 hrs by bioluminescence analysis; type: functional, organism-based; conditions: Huh-7
Procedure, shortened: (§1)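 Huh-7 hepatoma cells (1.0 × 10^4/well) seeded the day before. Compound-containing medium added about 1 h before infection with fresh firefly luciferase-expressing P. berghei sporozoites from Anopheles stephensi salivary glands, then spun 1700 g for 5 min. DMSO vehicle in controls. Parasite load read by bioluminescence 48 h post-infection. Initial screen at fixed concentrations; EC50 from nonlinear regression of normalized dose-response data.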

Plasmodium falciparum = test: Antiplasmodial activity against chloroquine resistant Plasmodium falciparum W2 erythrocytic ring stage after 48 hrs using hypoxanthine by flow cytometric analysis; type: functional, organism-based; conditions: W2, 48 h
Procedure, shortened: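 Ring-stage W2 P. falciparum synchronized with 5% sorbitol, about 1% parasitemia in human erythrocytes. Cells fixed in 2% formaldehyde, stained with 1 nM YOYO-1, infected cells counted by flow cytometry. IC50 taken against untreated controls; two experiments, four replicates each.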

Plasmodium berghei [3] = test: Antiplasmodial activity against luciferase expressing Plasmodium berghei sporozoites infected in human HuH7 cells at 10 uM preincubated for 1 hr followed by parasite infection measured after 48 hrs by bioluminescence analysis relative to control; type: functional; procedure, shortened: as §1
Huh-7 = test: Cytotoxicity against human HuH7 cells assessed as reduction in cell viability at 10 uM after 48 hrs by Alamar blue assay; type: cell-based; conditions: huh-7, 48 h
Procedure, shortened: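 Huh-7 cells seeded and infected with P. berghei sporozoites as in the liver-stage assay, with compound added about 1 h before infection and DMSO vehicle in controls. Host cell viability read by AlamarBlue fluorescence 48 h post-infection.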

Plasmodium berghei [4] = test: Antiplasmodial activity against luciferase expressing Plasmodium berghei sporozoites infected in human HuH7 cells at 2 uM preincubated for 1 hr followed by parasite infection measured after 48 hrs by bioluminescence analysis relative to control; type: functional; procedure, shortened: as §1
[5] = Half life in rat liver microsomes at […] in presence of NADPH by HPLC analysis; type: ADME, microsome
[6] = Cytotoxicity against human Caco2 cells assessed as reduction in cell viability after 72 hrs by neutral red dye based assay; conditions: Caco-2 cells
Procedure, shortened: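 CaCo-2 cells grown in RPMI-1640 with 10% FBS and antibiotic-antimycotic at 37°C, 5% CO2. Exposed once confluent for 72 h to compound diluted in medium, organic solvent ≤1%. Medium then removed and cells washed with PBS.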

[7] = Intrinsic clearance in rat liver microsomes assessed per mg protein at […] in presence of NADPH by HPLC analysis; type: ADME, microsome; conditions: read-out: CLH

| SMILES | selectivity ratio [1] | EC50 (Plasmodium berghei [2]) | EC50 (Plasmodium falciparum) | Activity (Plasmodium berghei [3]) | Activity (Huh-7) | Activity (Plasmodium berghei [4]) | half-life [5] | CC50 at 72 h [6] | microsomal CLint [7] |
| --- | --- | --- | --- | --- | --- | --- | --- | --- | --- |
| COc1cc(NC(C)CCCNC(=O)C2CCC3(CC2)OOC2(OO3)C3CC4CC(C3)CC2C4)c2ncccc2c1-c1ccsc1 (configuration not stated) | > 600 | 2110 nM | 45 nM | Active | Non-Toxic | >50% | 0.617 h | > 50000 nM | 37.4 µL/min/mg |
| COc1cc(NC(=O)C2CCC3(CC2)OOC2(OO3)C3CC4CC(C3)CC2C4)c2ncccc2c1-c1ccc(Br)cc1 (configuration not stated) | – | – | 5670 nM | 35% | – | – | 2.07 h | – | 11.2 µL/min/mg |
| COc1cc(NC(=O)C2CCC3(CC2)OOC2(OO3)C3CC4CC(C3)CC2C4)c2ncccc2c1-c1ccc(F)cc1 (configuration not stated) | – | – | 916 nM | – | – | – | 1 h | – | 23.1 µL/min/mg |
| COc1cc(NC(C)CCCNC(=O)C2CCC3(CC2)OOC2(OO3)C3CC4CC(C3)CC2C4)c2ncccc2c1-c1ccc(Cl)cc1 (configuration not stated) | > 1000 | 2810 nM | 75 nM | Active | Non-Toxic | >50% | 2.15 h | > 50000 nM | 10.7 µL/min/mg |
| COc1cc(NC(C)CCCNCC2CCC3(CC2)OOC2(OO3)C3CC4CC(C3)CC2C4)c2ncccc2c1-c1ccsc1 (configuration not stated) | – | – | 81 nM | Active | Toxic | Active | – | – | – |
| COc1cc(NC(=O)C2CCC3(CC2)OOC2(OO3)C3CC4CC(C3)CC2C4)c2ncccc2c1-c1ccccc1 (configuration not stated) | – | – | 287 nM | 52% | – | – | 0.7 h | – | 33 µL/min/mg |
| COc1cc(NC(C)CCCNC(=O)C2CCC3(CC2)OOC2(OO3)C3CC4CC(C3)CC2C4)c2ncccc2c1-c1ccccc1 (configuration not stated) | – | 1690 nM | 204 nM | Active | Non-Toxic | >50% | 0.7 h | > 50000 nM | 33 µL/min/mg |
| COc1cc(NC(C)CCCNC(=O)C2CCC3(CC2)OOC2(OO3)C3CC4CC(C3)CC2C4)c2ncccc2c1-c1ccoc1 (configuration not stated) | > 600 | 2350 nM | 76 nM | Active | Non-Toxic | >50% | – | > 50000 nM | – |
| COc1cc(NC(C)CCCNCC2CCC3(CC2)OOC2(OO3)C3CC4CC(C3)CC2C4)c2ncccc2c1-c1ccc(C(F)(F)F)cc1 (configuration not stated) | – | – | 19 nM | 62% | Toxic | Active | – | 10300 nM | – |
| COc1cc(NC(C)CCCNCC2CCC3(CC2)OOC2(OO3)C3CC4CC(C3)CC2C4)c2ncccc2c1-c1ccc(Cl)cc1 (configuration not stated) | – | – | – | Active | Toxic | Active | – | 13200 nM | – |
| COc1cc(NC(C)CCCNC(=O)C2CCC3(CC2)OOC2(OO3)C3CC4CC(C3)CC2C4)c2ncccc2c1-c1ccc(Br)cc1 (configuration not stated) | > 1000 | 4440 nM | 61 nM | Active | Non-Toxic | >50% | – | > 50000 nM | – |
| COc1cc(NC(C)CCCNCC2CCC3(CC2)OOC2(OO3)C3CC4CC(C3)CC2C4)c2ncccc2c1-c1ccc(C)cc1 (configuration not stated) | – | – | 176 nM | Active | Toxic | Active | – | 11700 nM | – |
| COc1cc(NC(C)CCCNC(=O)C2CCC3(CC2)OOC2(OO3)C3CC4CC(C3)CC2C4)c2ncccc2c1-c1ccc(C)cc1 (configuration not stated) | – | 1650 nM | 141 nM | Active | Non-Toxic | >50% | 1.45 h | > 50000 nM | 15.9 µL/min/mg |
